High-throughput results deposited in PubChem BioAssay by The Scripps Research Institute Molecular Screening Center.
S1P1 ag pot = agonists and agonism potentiators of human S1P1 receptor | P21453 | AID 449 | activation, % at 9.5 µM | S1P1 CRE-bla cells, forskolin, beta-lactamase FRET, potentiator mode; S1P1 agonist co-added at EC20, 2 nM; 100% = saturating reference agonist, 0% = basal | 0.57% of 56,000 active;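 active = activation above a cutoff set at the mean activation of all tested compounds plus 3 SD, cut at about 54% in these data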;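 also: forskolin at 4 µM as EC80 and the EC20 agonist is SEW2871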
HTR1E antagonist = antagonists of human 5-HT1E serotonin receptor | P28566 | CHO 5-HT1E Ga15 NFAT-bla reporter, FRET, antagonist | inhibition, % at 6 µM | 0.99% of 65,000 active | AID 571;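 active = inhibition above a set limit, the mean inhibition across every tested compound plus 3 SD, cut at about 29% in these data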;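 also: signal is the 460 over 535 nm emission ratio of beta-lactamase substrate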
S1P3 ag = agonists of human S1P3 receptor. Q99500. S1P3 NFAT-BLA reporter cells, agonism, FRET ratio; relative to 1 µM S1P, basal subtracted. AID 373. activation, % at 4.5 µM. 0.1% of 60,000 active;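 active = activation above the screen-wide mean plus 3 SD, cut at about 4.5% in these data, passing the limit was not always enough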
Target sequence (Q99500 whole entry, looked up): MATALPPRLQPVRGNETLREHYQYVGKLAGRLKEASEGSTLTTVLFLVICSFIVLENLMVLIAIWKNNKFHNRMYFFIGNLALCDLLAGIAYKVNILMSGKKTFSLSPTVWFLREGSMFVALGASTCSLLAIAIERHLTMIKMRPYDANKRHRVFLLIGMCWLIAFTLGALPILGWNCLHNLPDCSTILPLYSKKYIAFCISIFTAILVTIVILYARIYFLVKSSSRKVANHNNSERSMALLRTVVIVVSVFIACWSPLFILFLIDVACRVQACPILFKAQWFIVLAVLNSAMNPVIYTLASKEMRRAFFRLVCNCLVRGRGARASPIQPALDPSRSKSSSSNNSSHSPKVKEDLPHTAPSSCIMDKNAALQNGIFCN
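Measure – % activation relative to 1 µM S1P (100%), per plate · System – stable CHO line with human S1P3, Gα16, NFAT-BLA reporter · Timing – cells plated overnight, compound 4 h 37 °C, substrate 2 h RT · Technique – fluorescent BLA substrate, ex 405 nm, em 460/535 nm ratio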
5HT1a ag = 5-HT1a (human) receptor agonism | CHO 5-HT1a Ga15 NFAT-bla reporter, FRET ratio; 0% basal, 100% maximal reference agonist | activation, % at 10 µM | 0.56% of 65,000 active;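 active = activation above the screen-wide mean activation plus 3 SD, cut at about 19% in these data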
HTR1E agonist = activates the human 5-HT1E serotonin receptor. activation, % at 6 µM. CHO 5-HT1E Ga15 NFAT-bla reporter, FRET; 0% DMSO wells, 100% control agonist wells. P28566. 0.69% of 65,000 active;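 active = activation above a set limit, the screen-wide mean activation plus 3 SD, cut at about 8.5% in these data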
5HT1a antag = 5-HT1a (human) receptor antagonism | P08908 | inhibition, % at 10 µM | AID 612 | CHO 5-HT1a Ga15 NFAT-bla reporter, antagonist mode | 0.68% of 62,000 active;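 active = inhibition above the mean of all tested compounds plus 3 SD, cut at about 43% in these data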;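 also: receptor stimulated by 5-CT agonist at 100 nM near EC80; beta-lactamase reporter measured by ratiometric fluorescence of a cleavable substrate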
Of the large screens only hits and unclear results are named; the others gave an inactive call. The list is not random: actives were taken first. Their share in the collection is about 3%.

CCOC(=O)c1c(NC(=O)c2nn(CC)cc2Br)c(C#N)nn1-c1ccccc1	none
Cc1nnc(NC(=O)c2cc3n(n2)C(C(F)(F)F)CC(C2CC2)N3)s1 (centres undefined)	none
CCCOCCOC(=O)c1[nH]c2c(c1C)C(=O)CC(c1cc(OC)ccc1OC)C2 (centres undefined)	HTR1E antagonist 81.4, 5HT1a antag 76.5
CCOC(=O)c1[nH]c2ccc(OC)cc2c1NC(=O)OC	none
Cn1c(=O)oc2cc(S(=O)(=O)N3CCN(c4ccccn4)CC3)ccc21	5HT1a ag 35
Cc1ccc(Nc2cc(C)nn2-c2nc(C)cc(=O)[nH]2)cc1	HTR1E antagonist 74.3, 5HT1a antag 61.0
NC(=O)C1CCN(C(=O)CN2C(=O)c3ccccc3S2(=O)=O)CC1	none
O=C(Nc1ccc(N2CCOCC2)cc1)Nc1ccc2nc(-c3ccco3)c(-c3ccco3)nc2c1	HTR1E antagonist 67 (no result: S1P1 ag pot)
Brc1ccc(C2=Nn3c(nnc3-c3n[nH]c4c3CCC4)SC2)cc1	HTR1E antagonist 57
Cc1cc(=O)oc2cc(OCC(O)CN3CCc4ccccc4C3)ccc12 (centres undefined)	none
Cc1cc(O)cc(O)c1-c1onc(C(F)(F)F)c1-c1cscn1	none
COc1cc(-c2nnc(SCC(=O)c3cc(C)n(CC4CCCO4)c3C)o2)cc(OC)c1OC (centres undefined)	none
COc1ccc(OCc2nnc(SC3CCOC3=O)n2-c2ccccc2)cc1 (centres undefined)	none
CSc1cccc(NC(=O)Nc2ccccc2)c1	HTR1E agonist 10.1
COCCCNC(=O)CCCn1c(=O)c2ccccc2n(CC(=O)Nc2c(C)cc(C)cc2C)c1=O	HTR1E agonist 43
CCOC(=O)CSc1nnc(CNC(=O)c2cccs2)n1CCc1ccccc1	none
Cc1cc(C)cc(OCC(=O)Nc2cccc(-c3nnc(-c4ccco4)o3)c2)c1	5HT1a ag 20 (no result: S1P1 ag pot)
Cc1cc(C(F)(F)F)nc(NCc2cccnc2)n1	none (no result: S1P1 ag pot, S1P3 ag)
Cc1nn(-c2ccccc2)c(Cl)c1C(=O)N1CCN(c2ncnc3c2cnn3-c2ccccc2)CC1	HTR1E antagonist 56.2, 5HT1a antag 62.9
COc1cc2c(cc1OC)/C(=C/C(=O)N1CCOCC1)NC(C)(C)C2	HTR1E antagonist 29.8
CCn1c2ccccc2c2nnc(SCN3C(=O)c4ccccc4C3=O)nc21	HTR1E antagonist 38 (no result: S1P1 ag pot)
CC1(C)CC(=O)C(C=Nc2cccnc2)=C(O)C1	HTR1E antagonist 32.8
Cc1cc(=O)[nH]c(SCCOc2ccc(OC(C)C)cc2)n1	none
CCOc1ccccc1-c1cc(-c2ccc(OC)cc2)nc2c1c(=O)n(C)c(=O)n2C	none
COc1cc(OC)nc(NC(=O)COC(=O)C2CCCCC2)n1	5HT1a ag 91
CC(=O)Nc1cccc(NC(=O)CCCC(=O)O)c1	HTR1E agonist 28
O=C(N1CCN=C1SCc1cccnc1)C12CC3CC(CC(C3)C1)C2	none
CCN(CC)S(=O)(=O)c1ccc(C(=O)Oc2ccc3c(c2)OCO3)cc1	none
CCOc1ccc(-c2nnc(-c3cccs3)o2)cc1OCC	S1P1 ag pot 104
CC(C)C(c1nnnn1Cc1cccs1)N1CCN(C2CCCC2)CC1 (centres undefined)	5HT1a ag 31.4
O=C1CSC(c2ccccc2F)N1c1cc(Cl)ccc1O (centres undefined)	HTR1E antagonist 30
CCOC(=O)c1cc2c(ccn2C)n1CC(=O)N1CCN(c2ccccc2)CC1	none
CN1CCN(c2nc(N3CCN(c4ccccc4)CC3)ncc2F)CC1	HTR1E agonist 35
CCOc1ccccc1NC(=O)Cn1cnc2c(nnn2-c2cccc(OC)c2)c1=O	none
Cc1ccc(S(=O)(=O)N2CCCSCC2)cc1	5HT1a ag 48.9
C=CCn1c(O)c(C2=c3ccccc3=NC2=O)sc1=Nc1ccc(O)cc1	5HT1a antag 55.0
